Measured values: ChEMBL document CHEMBL1153393, “Discovery of N-(4-methoxyphenyl)-N,2-dimethylquinazolin-4-amine, a potent apoptosis inducer and efficacious anticancer agent with high blood brain barrier penetration” (J Med Chem, 2009)
Active and inactive are the calls of the source. The calls are words filed in the database; no cut-off is given here.

Tests used:
T47D [1] = experiment: Induction of apoptosis in human T47D cells assessed as caspase activation after 24 hrs by HTS assay; format: functional, cell-based
Procedure, shortened: (§1)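 Cell-based caspase HTS assay. Cells plated with various concentrations and incubated 24 h at 37 °C, then given fluorogenic caspase substrate N-(Ac-DEVD)-N'-ethoxycarbonyl-R110. EC50 reported as mean ± SEM of three or more experiments.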

HCT-116 [2] = experiment: Induction of apoptosis in human HCT116 cells assessed as caspase activation after 24 hrs by HTS assay; format: functional, cell-based; conditions: HCT-116, 24 h; procedure, shortened: as §1
SNU-398 [3] = experiment: Induction of apoptosis in human SNU398 cells assessed as caspase activation after 24 hrs by HTS assay; format: functional, cell-based; conditions: SNU-398, 24 h; procedure, shortened: as §1
T47D [4] = experiment: Induction of apoptosis in human T47D cells assessed as S phase DNA content at 5 nM after 48 hrs by using propidium iodide staining by flow cytometry; format: functional
Procedure, shortened: (§2)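 T47D cells treated with 5 nM for 24 or 48 h, then stained with propidium iodide. DNA content analysed by flow cytometry, with cells scored in G1, G2/M and subdiploid (sub-G1) populations against untreated control.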

T47D [5] = experiment: Induction of apoptosis in human T47D cells assessed as S phase DNA content at 5 nM after 24 hrs by using propidium iodide staining by flow cytometry; format: functional; procedure, shortened: as §2
T47D [6] = experiment: Induction of apoptosis in human T47D cells assessed as G1 phase DNA content at 5 nM after 48 hrs by using propidium iodide staining by flow cytometry; format: functional; procedure, shortened: as §2
T47D [7] = experiment: Induction of apoptosis in human T47D cells assessed as G1 phase DNA content at 5 nM after 24 hrs by using propidium iodide staining by flow cytometry; format: functional; procedure, shortened: as §2
T47D [8] = experiment: Growth inhibition of human T47D cells after 48 hrs by celltiter assay; format: functional
Procedure, shortened: (§3)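 Cells ATCC-sourced, in 96-well format, exposed to serial concentrations for 48 h. Survival quantitated by CellTiter-Glo luminescence. GI50 reported as mean ± SEM of three or more experiments.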

HCT-116 [9] = experiment: Growth inhibition of human HCT116 cells after 48 hrs by celltiter assay; format: functional; conditions: HCT-116, 48 h; procedure, shortened: as §3
SNU-398 [10] = experiment: Growth inhibition of human SNU398 cells after 48 hrs by celltiter assay; format: functional; conditions: SNU-398, 48 h; procedure, shortened: as §3
T47D [11] = experiment: Induction of apoptosis in human T47D cells assessed as sub-diploid DNA content at 5 nM after 24 hrs by using propidium iodide staining by flow cytometry; format: functional; procedure, shortened: as §2
T47D [12] = experiment: Induction of apoptosis in human T47D cells assessed as sub-diploid DNA content at 5 nM after 48 hrs by using propidium iodide staining by flow cytometry; format: functional; procedure, shortened: as §2
T47D [13] = experiment: Induction of apoptosis in human T47D cells assessed as G2/M DNA content at 5 nM after 24 hrs by using propidium iodide staining by flow cytometry; format: functional; procedure, shortened: as §2
Jurkat [14] = experiment: Induction of apoptosis in human Jurkat cells assessed as sub-diploid DNA content at 10 nM after 18 hrs by flow cytometry; format: functional
Jurkat [15] = experiment: Induction of apoptosis in human Jurkat cells assessed as sub-diploid DNA content at 10 nM after 18 hrs by flow cytometry in presence of caspase inhibitor MX-1013; format: functional
Brain = experiment: AUC (0 to infinity) in C57BL/6 mouse brain at 2.5 mg/kg, iv; format: ADME, organism-based; parameters: time infinity, dose 2.5 mg/kg, route intravenous; conditions: in vivo
Procedure, shortened: (§4)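 Mice given a single iv dose of 2.5 mg/kg. Plasma from blood samples and homogenized whole brain collected over time and analyzed by LC-MS/MS. Brain/plasma ratio is taken from the AUCs of the concentration-time curves.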

MX1 [16] = experiment: Antitumor activity against human MX1 cells xenografted in Crl:Nu/Nu-nuBR mouse assessed as tumor growth inhibition at 7.5 mg/kg, iv administered once weekly for 3 weeks; format: functional, organism-based; parameters: dose 7.5 mg/kg
MX1 [17] = experiment: Antitumor activity against human MX1 cells xenografted in Crl:Nu/Nu-nuBR mouse assessed as tumor growth inhibition at 10 mg/kg, iv administered once weekly for 3 weeks; format: functional, organism-based; parameters: dose 10 mg/kg
MX1 [18] = experiment: Antitumor activity against human MX1 cells xenografted in Crl:Nu/Nu-nuBR mouse assessed as tumor growth inhibition at 5 mg/kg, iv administered once weekly for 3 weeks; format: functional, organism-based; parameters: dose 5 mg/kg
Plasma = experiment: AUC (0 to infinity) in C57BL/6 mouse plasma at 2.5 mg/kg, iv; format: ADME, organism-based; parameters: time infinity, dose 2.5 mg/kg, route intravenous; conditions: in vivo; procedure, shortened: as §4
[19] = Ratio of AUC (0 to infinity) in C57BL/6 mouse brain to AUC (0 to infinity) in C57BL/6 mouse plasma at 2.5 mg/kg, iv; format: ADME, organism-based; parameters: dose 2.5 mg/kg, route intravenous; conditions: read-out: Ratio AUC; procedure, shortened: as §4
T47D [20] = experiment: Induction of apoptosis in human T47D cells assessed as subdiploid DNA content at 5 nM after 48 hrs by using propidium iodide staining by flow cytometry
[21] = Drug level in rhesus monkey cerebrospinal fluid; format: ADME, tissue-based, Macaca mulatta; conditions: in vivo
[22] = Drug level in rhesus monkey cerebrospinal fluid at 7.5 mg/kg, iv after 24 hrs; format: ADME, organism-based, Macaca mulatta; parameters: dose 7.5 mg/kg, route intravenous; conditions: in vivo

Row | SMILES | EC50 (T47D [1]) [nM] | EC50 (HCT-116 [2]) [nM] | EC50 (SNU-398 [3]) [nM] | other results
1 | Cc1nc(N(C)c2ccc(N(C)C)cc2)c2ccccc2n1 | 16 | 19 | – | –
2 | Cc1nc(N(C)c2ccc([N+](=O)[O-])cc2)c2ccccc2n1 | 740 | 1300 | 620 | –
3 | COc1ccc(N(C)c2nc(C)nc3ccccc23)cc1 [VERUBULIN] | – | 3 | 2 | Activity (T47D [4]): 16%; Activity (T47D [5]): 10%; Activity (T47D [6]): 14%; Activity (T47D [7]): 15%; GI50 (T47D [8]): 6 nM; GI50 (HCT-116 [9]): 6 nM; GI50 (SNU-398 [10]): 3 nM; Activity (T47D [11]): 15%; Activity (T47D [12]): 34%; Activity (T47D [13]): 58%; Activity (Jurkat [14]): 68%; Activity (Jurkat [15]): 11%; AUC (Brain): 11459 ng/mL; Activity (MX1 [16]): Active; Activity (MX1 [17]): Active; Activity (MX1 [18]): Active; AUC (Plasma): 686 ng/mL; Kp [19]: 16; Activity (T47D [20]): 34%
4 | COc1ccc(N(C)c2nc(NC/C=C(\C)CCC=C(C)C)nc3ccccc23)cc1 | 290 | 460 | 270 | –
5 | COc1ccc(N(C)c2nc(CO)nc3ccccc23)cc1 | 2 | 4 | 2 | –
6 | CC(=O)Nc1ccc(N(C)c2nc(C)nc3ccccc23)cc1 | 59 | 83 | 66 | Kp [19]: 0.74
7 | COc1ccc(N(C)c2nc(N(C)C(C)=O)nc3ccccc23)cc1 | 9 | 9 | 10 | –
8 | Cc1nc(N(C)c2ccc(O)cc2)c2ccccc2n1 | 86 | 130 | – | –
9 | COc1ccc(N(C)c2nc(Cl)nc3ccccc23)cc1 | 2 | 2 | 2 | –
10 | COc1ccc(N(C)c2nc(C)nc3ccccc23)cn1 | – | – | – | Kp [19]: 5.8
11 | CSc1ccc(N(C)c2nc(C)nc3ccccc23)cc1 | 3 | 3 | – | –
12 | COc1ccc(N(C)c2nc(N(C)C)nc3ccccc23)cc1 | 15 | 43 | 33 | Kp [19]: 4
13 | COc1ccc(N(C)c2nc(CN(C)C)nc3ccccc23)cc1 | 1800 | 2600 | 2000 | –
14 | Cc1ccc(NC(=O)c2ccc(CN3CCN(C)CC3)cc2)cc1Nc1nccc(-c2cccnc2)n1 [IMATINIB] | – | – | – | Drug uptake [21]: 5%
15 | COc1ccc(N(C)c2nc(C)nc3ccccc23)nc1 | 16 | 44 | 18 | –
16 | COc1ccc(N(C)c2nc(C)nc3ccccc23)cc1OC | 10 | 14 | 13 | –

Row | SMILES | EC50 (T47D [1]) [nM] | EC50 (HCT-116 [2]) [nM] | EC50 (SNU-398 [3]) [nM] | other results
17 | COc1ccc(N(C)c2nc(CF)nc3ccccc23)cc1 | 2 | 2 | 1 | –
18 | Cc1nc(N(C)c2ccc(N(C)C)nc2)c2ccccc2n1 | 15 | 33 | 20 | –
19 | CCOc1ccc(N(C)c2nc(C)nc3ccccc23)cc1 | 4 | 4 | 4 | –
20 | COc1ccc(N(C)c2nc(C)nc3ccccc23)cc1F | 2 | 2 | 2 | –
21 | COc1cnc(N(C)c2nc(C)nc3ccccc23)cn1 | 53 | 75 | 49 | Kp [19]: 1.9
22 | Cc1nc(N(C)c2ccc(N)cc2)c2ccccc2n1 | 180 | 250 | 170 | Kp [19]: 0.9
23 | COc1ccc(N(C)c2nc(C)nc3ccccc23)c(F)c1 | 4 | 4 | 4 | –
24 | Cc1nc(N(C)c2ccc(F)cc2)c2ccccc2n1 | 420 | 630 | 390 | –
25 | COc1ccc(S(=O)(=O)Nc2cccnc2Nc2ccc(O)cc2)cc1 [ABT-751] | – | – | – | Drug uptake [22]: 1.1%
26 | Cc1nc(N(C)c2ccc(OC(F)F)cc2)c2ccccc2n1 | 9 | 11 | – | –
27 | COc1ccc(N(C)c2nc(CCl)nc3ccccc23)cc1 | 48 | 48 | – | –
28 | COc1ccc(N(C)c2nc(NN)nc3ccccc23)cc1 | 23 | 36 | 20 | –
29 | CNc1nc(N(C)c2ccc(OC)cc2)c2ccccc2n1 | 8 | 9 | 5 | –
30 | CCc1ccc(N(C)c2nc(C)nc3ccccc23)cc1 | 31 | 26 | – | –
31 | Cc1nc(N(C)c2ccc(N=[N+]=[N-])cc2)c2ccccc2n1 | 11 | 12 | 11 | –
